# In ChEMBL document CHEMBL3244142, “Antifungal properties of 2-bromo-3-fluorosuccinic acid esters and related compounds” (1977):
# Activity calls are given as the source filed them. No cut-off for these calls is given here.
# Legend:
# [1] = test system: Trichophyton mentagrophytes; assay: Antifungal activity against Trichophyton mentagrophytes ATCC 9129 at <100 ug/ml at pH 5.6 after 5 days in presence of 10% beef serum; assay type: functional, organism-based
# In short: (§1)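 Agar-dilution MIC in Sabouraud dextrose agar at pH 5.6 or 7.0, with or without 10% beef serum. Plates were incubated at 28 °C for 5 days. MIC is the lowest concentration (µg/mL) giving 100% inhibition. Steps were 1 µg/mL up to 10, 2 µg/mL from 10–20, and 10 µg/mL from 20–100; 100 µg/mL was the top level, and no inhibition there is scored as >100.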
# Mucor mucedo [2] = assay: Antifungal activity against Mucor mucedo ATCC 7941 at <100 ug/ml at pH 5.6 after 20 h in presence of 10% beef serum
# Mucor mucedo [3] = assay: Antifungal activity against Mucor mucedo ATCC 7941 at <100 ug/ml at pH 7 after 20 h in absence of 10% beef serum
# Aspergillus niger [4] = assay: Antifungal activity against Aspergillus niger ATCC 1004 at <100 ug/ml at pH 7 after 5 days in absence of 10% beef serum; assay type: functional, organism-based; in short: as §1
# Aspergillus niger [5] = assay: Antifungal activity against Aspergillus niger ATCC 1004 at <100 ug/ml at pH 7 after 5 days in presence of 10% beef serum; assay type: functional, organism-based; in short: as §1
# Aspergillus niger [6] = assay: Antifungal activity against Aspergillus niger ATCC 1004 at <100 ug/ml at pH 5.6 after 5 days in absence of 10% beef serum; assay type: functional, organism-based; in short: as §1
# [7] = test system: Trichophyton mentagrophytes; assay: Antifungal activity against Trichophyton mentagrophytes ATCC 9129 at <100 ug/ml at pH 7 after 5 days in presence of 10% beef serum; assay type: functional, organism-based; in short: as §1
# Aspergillus niger [8] = assay: Antifungal activity against Aspergillus niger ATCC 1004 at <100 ug/ml at pH 5.6 after 5 days in presence of 10% beef serum; assay type: functional, organism-based; in short: as §1
# Mucor mucedo [9] = assay: Antifungal activity against Mucor mucedo ATCC 7941 at <100 ug/ml at pH 5.6 after 20 h in absence of 10% beef serum
# Candida albicans [10] = assay: Antifungal activity against Candida albicans ATCC 10231 at <100 ug/ml at pH 7 after 20 h in absence of 10% beef serum
# Candida albicans [11] = assay: Antifungal activity against Candida albicans ATCC 10231 at <100 ug/ml at pH 5.6 after 20 h in presence of 10% beef serum
# Candida albicans [12] = assay: Antifungal activity against Candida albicans ATCC 10231 at <100 ug/ml at pH 7 after 20 h in presence of 10% beef serum
# Mucor mucedo [13] = assay: Antifungal activity against Mucor mucedo ATCC 7941 at <100 ug/ml at pH 7 after 20 h in presence of 10% beef serum
# Candida albicans [14] = assay: Antifungal activity against Candida albicans ATCC 10231 at <100 ug/ml at pH 5.6 after 20 h in absence of 10% beef serum
# [15] = test system: Trichophyton mentagrophytes; assay: Antifungal activity against Trichophyton mentagrophytes ATCC 9129 at <100 ug/ml at pH 5.6 after 5 days in absence of 10% beef serum; assay type: functional, organism-based; in short: as §1
# [16] = test system: Trichophyton mentagrophytes; assay: Antifungal activity against Trichophyton mentagrophytes ATCC 9129 at <100 ug/ml at pH 7 after 5 days in absence of 10% beef serum; assay type: functional, organism-based; in short: as §1
# Mucor mucedo [17] = assay: Antifungal activity against Mucor mucedo ATCC 7941 at pH 5.6 after 20 h in absence of 10% beef serum; conditions: ATCC 7941, 20 h
# Mucor mucedo [18] = assay: Antifungal activity against Mucor mucedo ATCC 7941 at pH 5.6 after 20 h in presence of 10% beef serum; conditions: ATCC 7941, 20 h
# Mucor mucedo [19] = assay: Antifungal activity against Mucor mucedo ATCC 7941 at pH 7 after 20 h in absence of 10% beef serum; conditions: ATCC 7941, 20 h
# [20] = test system: Trichophyton mentagrophytes; assay: Antifungal activity against Trichophyton mentagrophytes ATCC 9129 at pH 5.6 after 5 days in absence of 10% beef serum; assay type: functional; conditions: Trichophyton mentagrophytes, ATCC 9129, 120 h; read-out: MIC; in short: as §1
# Candida albicans [21] = assay: Antifungal activity against Candida albicans ATCC 10231 at pH 5.6 after 20 h in presence of 10% beef serum; conditions: ATCC 10231, 20 h
# [22] = test system: Trichophyton mentagrophytes; assay: Antifungal activity against Trichophyton mentagrophytes ATCC 9129 at pH 7 after 5 days in presence of 10% beef serum; assay type: functional; conditions: Trichophyton mentagrophytes, ATCC 9129, 120 h; read-out: MIC; in short: as §1
# [23] = test system: Trichophyton mentagrophytes; assay: Antifungal activity against Trichophyton mentagrophytes ATCC 9129 at pH 5.6 after 5 days in presence of 10% beef serum; assay type: functional; conditions: Trichophyton mentagrophytes, ATCC 9129, 120 h; read-out: MIC; in short: as §1
# [24] = test system: Trichophyton mentagrophytes; assay: Antifungal activity against Trichophyton mentagrophytes ATCC 9129 at pH 7 after 5 days in absence of 10% beef serum; assay type: functional; conditions: Trichophyton mentagrophytes, ATCC 9129, 120 h; read-out: MIC; in short: as §1
# Mucor mucedo [25] = assay: Antifungal activity against Mucor mucedo ATCC 7941 at pH 7 after 20 h in presence of 10% beef serum; conditions: ATCC 7941, 20 h
# Aspergillus niger [26] = assay: Antifungal activity against Aspergillus niger ATCC 1004 at pH 5.6 after 5 days in absence of 10% beef serum; assay type: functional; conditions: Aspergillus niger, ATCC 1004, 120 h; read-out: MIC; in short: as §1
# Candida albicans [27] = assay: Antifungal activity against Candida albicans ATCC 10231 at pH 7 after 20 h in presence of 10% beef serum; conditions: ATCC 10231, 20 h
# Candida albicans [28] = assay: Antifungal activity against Candida albicans ATCC 10231 at pH 5.6 after 20 h in absence of 10% beef serum; conditions: ATCC 10231, 20 h
# Aspergillus niger [29] = assay: Antifungal activity against Aspergillus niger ATCC 1004 at pH 7 after 5 days in absence of 10% beef serum; assay type: functional; conditions: Aspergillus niger, ATCC 1004, 120 h; read-out: MIC; in short: as §1
# Aspergillus niger [30] = assay: Antifungal activity against Aspergillus niger ATCC 1004 at pH 5.6 after 5 days in presence of 10% beef serum; assay type: functional; conditions: Aspergillus niger, ATCC 1004, 120 h; read-out: MIC; in short: as §1
# Aspergillus niger [31] = assay: Antifungal activity against Aspergillus niger ATCC 1004 at pH 7 after 5 days in presence of 10% beef serum; assay type: functional; conditions: Aspergillus niger, ATCC 1004, 120 h; read-out: MIC; in short: as §1
# Candida albicans [32] = assay: Antifungal activity against Candida albicans ATCC 10231 at pH 7 after 20 h in absence of 10% beef serum; conditions: ATCC 10231, 20 h
Structure (SMILES),inhibition [1],inhibition (Mucor mucedo [2]),inhibition (Mucor mucedo [3]),inhibition (Aspergillus niger [4]),inhibition (Aspergillus niger [5]),inhibition (Aspergillus niger [6]),inhibition [7],inhibition (Aspergillus niger [8]),inhibition (Mucor mucedo [9]),inhibition (Candida albicans [10]),inhibition (Candida albicans [11]),inhibition (Candida albicans [12]),inhibition (Mucor mucedo [13]),inhibition (Candida albicans [14]),inhibition [15],inhibition [16],MIC (Mucor mucedo [17]),MIC (Mucor mucedo [18]),MIC (Mucor mucedo [19]),MIC [20],further results
COC(=O)/C=C/CC(=O)OC,inactive,inactive,inactive,inactive,inactive,inactive,inactive,inactive,inactive,inactive,inactive,inactive,inactive,inactive,inactive,inactive,,,,,
CCCCCCOC(=O)[C@@H](F)[C@@H](Br)C(=O)OCCCCCC (relative stereo),inactive,inactive,inactive,inactive,inactive,inactive,inactive,inactive,inactive,inactive,inactive,inactive,inactive,inactive,inactive,inactive,,,,,
COC(=O)C#CC(=O)OC,inactive,,,inactive,inactive,inactive,inactive,inactive,,inactive,inactive,inactive,inactive,inactive,,inactive,8 µg/mL,30 µg/mL,70 µg/mL,40 µg/mL,
CC1/C=C/C=C/C=C/C=C/C=C/C=C/C=C/C(OC2O[C@H](C)[C@@H](O)[C@H](N)[C@@H]2O)CC(O)C(C(=O)O)C(O)CC(=O)CC(O)CC(O)CC(O)CC(=O)CCCC(=O)CC(=O)OC1C(C)CC(C)C(O)CC(=O)c1ccc(N)cc1 (stereo not given in full),,,,,,,,,,,,,,,,,< 1 µg/mL,< 1 µg/mL,< 1 µg/mL,< 1 µg/mL,MIC (Candida albicans [21]): < 1 µg/mL; MIC [22]: 9 µg/mL; MIC [23]: < 1 µg/mL; MIC [24]: 3 µg/mL; MIC (Mucor mucedo [25]): 2 µg/mL; MIC (Aspergillus niger [26]): 2 µg/mL; MIC (Candida albicans [27]): 2 µg/mL; MIC (Candida albicans [28]): < 1 µg/mL; MIC (Aspergillus niger [29]): 8 µg/mL; MIC (Aspergillus niger [30]): 5 µg/mL; MIC (Aspergillus niger [31]): 10 µg/mL; MIC (Candida albicans [32]): < 1 µg/mL
CCCCCCOC(=O)/C=C\C(=O)OCCCCCC,inactive,inactive,inactive,inactive,inactive,inactive,inactive,inactive,inactive,inactive,inactive,inactive,inactive,inactive,inactive,inactive,,,,,
